Experimental data from ChEMBL document CHEMBL1128308, “Synthesis and antiinflammatory activity of certain 5,6,7,8-tetrahydroquinolines and related compounds” (J Med Chem, 1995).

Tests used:
[1] = biological target: T1, Polyunsaturated fatty acid 5-lipoxygenase (Rattus norvegicus) (UniProt P12527); assay: Inhibition of 5-lipoxygenase pathway in rat polymorphonuclear assay (inhibition of 5-HETE formation)
T1 sequence (whole entry): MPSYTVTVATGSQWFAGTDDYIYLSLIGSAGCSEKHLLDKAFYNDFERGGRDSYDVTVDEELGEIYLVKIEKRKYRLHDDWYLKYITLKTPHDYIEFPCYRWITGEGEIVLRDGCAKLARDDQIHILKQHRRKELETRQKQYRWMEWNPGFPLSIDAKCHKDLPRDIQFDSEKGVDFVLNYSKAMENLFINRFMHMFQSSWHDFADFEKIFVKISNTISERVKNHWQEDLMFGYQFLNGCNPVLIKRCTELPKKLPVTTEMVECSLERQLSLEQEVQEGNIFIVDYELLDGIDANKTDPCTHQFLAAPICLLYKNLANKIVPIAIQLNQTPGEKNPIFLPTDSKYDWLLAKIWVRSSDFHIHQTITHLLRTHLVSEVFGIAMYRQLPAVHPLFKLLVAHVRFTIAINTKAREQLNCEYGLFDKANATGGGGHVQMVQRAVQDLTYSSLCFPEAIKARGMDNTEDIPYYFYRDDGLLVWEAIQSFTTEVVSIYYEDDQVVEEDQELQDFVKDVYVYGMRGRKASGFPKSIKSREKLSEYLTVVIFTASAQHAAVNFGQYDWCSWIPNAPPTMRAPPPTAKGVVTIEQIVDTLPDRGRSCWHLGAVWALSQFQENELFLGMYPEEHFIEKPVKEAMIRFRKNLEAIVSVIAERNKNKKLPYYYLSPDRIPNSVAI
How it was run: (§1)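 Rat polymorphonuclear leucocytes at 10^7 cells/mL in HBSS (Mg2+, Ca2+, 10 mM cysteine) were preincubated with compound, added in DMSO, for 10 min at 37 °C with shaking. Radiolabeled eicosanoids (5-HETE for the 5-LO pathway, TXB2 for the CO pathway) were separated by HPLC and detected with an in-line radioactivity detector. Results are given as percent change at 10 µM or 50 µM.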

[2] = biological target: T1, Polyunsaturated fatty acid 5-lipoxygenase (Rattus norvegicus); assay: Inhibition of 5-lipoxygenase pathway in rat polymorphonuclear assay, by ability to inhibit formation of LTB4 AT 10 uM
Rattus norvegicus [3] = assay: Antiinflammatory activity by rat Carrageenan edema assay at 50 mg/kg peroral administration (3h edema).; format: functional; conditions: route oral
How it was run: (§2)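 Groups of six male Sprague-Dawley rats (150-165 g) were dosed po in 0.5% methyl cellulose. One hour later, 0.1 mL of 1% carrageenan was injected subplantar into the right hind paw. Edema was taken as the 3 h paw volume minus the zero-time volume and expressed as percent change versus vehicle; screening dose was 50 mg/kg po.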

Rattus norvegicus [4] = assay: Antiinflammatory activity by rat adjuvant arthritis assay at 30 mg/kg peroral administration (uninjected paw at day 16).; conditions: route oral
[5] = biological target: T1, Polyunsaturated fatty acid 5-lipoxygenase (Rattus norvegicus); assay: 5-lipoxygenase Inhibitory activity against rat polymorphonuclear leucocytes using 5-HETE; how it was run: as §1
[6] = biological target: T1, Polyunsaturated fatty acid 5-lipoxygenase (Rattus norvegicus)
[7] = biological target: T1, Polyunsaturated fatty acid 5-lipoxygenase (Rattus norvegicus); remark: listed apart in the source
[8] = biological target: Cyclooxygenase (Rattus norvegicus) (UniProt P35355+Q63921)
[9] = biological target: T1, Polyunsaturated fatty acid 5-lipoxygenase (Rattus norvegicus); assay: Inhibition of 5-lipoxygenase pathway was evaluated in rat polymorphonuclear assay by compound (50 uM) ability to inhibit formation of 5-HETE; how it was run: as §1
Rattus norvegicus [10] = organism: Rattus norvegicus; assay: Anti-inflammatory activity by rat acute gastric irritation assay, activity is expressed as Ulcerogenic dose (UD50).; format: functional, Stomach
How it was run: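 Male Sprague-Dawley rats (190-220 g) were fasted for 18 h, then given compound in 0.5% Tween 80 by gastric intubation at 1 mL/100 g, with groups of 8 scored blind. At 4 h, gastric irritation was scored 0-3: 0 none, 1 redness, 2 ≤5 lesions, 3 >5 lesions. The ulcerogenic dose is the dose at which 50% of rats had at least one lesion.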

[11] = biological target: T1, Polyunsaturated fatty acid 5-lipoxygenase (Rattus norvegicus); remark: listed apart in the source
Rattus norvegicus [12] = organism: Rattus norvegicus; assay: Anti-inflammatory activity by rat adjuvant Arthritis assay..
Rattus norvegicus [13] = assay: Anti-inflammatory activity by rat carrageenan edema assay. (3h edema).; format: functional; how it was run: as §2

Compound | Change [1] | Change [2] | Change (Rattus norvegicus [3]) | Change (Rattus norvegicus [4]) | other results
Cc1cnc2c(c1)CCCC2[S+]([O-])c1ccccc1 (stereo unspecified) | 50% | 13% | -25% | 13% | –
Cc1ccc(C(=O)C2CCCc3c(C)ccnc32)cc1C (stereo unspecified) | – | -53% | -25% | -28% | Change [5]: -50%
Cc1ccc(C(O)Cc2ccc3c(n2)CCCCC3)cc1 (stereo unspecified) | -14% | -29% | -41% | 28% | –
Cc1ccc([C@@H](O)[C@@H]2CCCc3cc(C)cnc32)cc1 | -27% | -11% | -15% | -3% | –
COc1cc(/C=C2\CCCc3cc(C)cnc32)ccc1O | – | – | -36% | -1% | –
Cc1ccc([C@H](O)[C@@H]2CCCCc3cccnc32)cc1 | -31% | -37% | -26% | -32% | –
Cc1cccc(C(=O)C2CCCc3cccnc32)c1 (stereo unspecified) | – | -11% | -6% | -16% | Change [5]: 23%
COc1ccc2cc([C@H](C)C(=O)O)ccc2c1 | – | – | – | – | IC50 [6]: > 100 µM; IC50 [7]: > 100 µM; IC50 [8]: 0.1 µM
Cc1ccc(/C=C2\CCCc3cc(C)cnc32)cc1 | – | – | -47% | 17% | Change [9]: -28%
Cc1ccc(Cc2nc3c(cc2C)CCCCC3)cc1 | -37% | -57% | -26% | – | –
Cc1cc2c(nc1C(O)c1cccc(Cl)c1)CCCCC2 (stereo unspecified) | -42% | -51% | -28% | 30% | –
Cc1ccc(C(N)c2nc3c(cc2C)CCCCC3)cc1 (stereo unspecified) | -23% | -29% | -10% | -3% | –
Cc1ccc(C(C)(O)c2nc3c(cc2C)CCCCC3)cc1 (stereo unspecified) | -14% | -13% | 2.5% | -4% | –
Cc1ccc([C@@H](O)[C@H]2c3ncc(C)cc3CCC2(C)C)cc1 | 27% | 8% | -19% | -39% | –
Cc1cnc2c(c1)CCCC2S(=O)(=O)c1ccccc1 (stereo unspecified) | 0% | 6% | -22% | -2% | –
Cc1ccc(S(=O)(=O)NC2CCCc3cc(C)cnc32)cc1 (stereo unspecified) | – | 2% | -33% | 77% | Change [5]: -16%

Compound | Change [1] | Change [2] | Change (Rattus norvegicus [3]) | Change (Rattus norvegicus [4]) | other results
Cc1cc2c(nc1C(O)c1ccc(C(F)(F)F)cc1)CCCCC2 (stereo unspecified) | 5% | 40% | -24% | -18% | –
C/C(=C1/CCCc2c(C)ccnc21)c1ccc(C)cc1 | – | -18% | -15% | 0% | Change [5]: 1%
COc1cc(/C=C2\CCCc3c(C)ccnc32)ccc1OC(C)=O | – | – | -45% | 23% | Change [9]: -100%
CC(C)Cc1ccc(C(C)C(=O)O)cc1 (stereo unspecified) [IBUPROFEN] | – | – | – | – | UD50 (Rattus norvegicus [10]): 42 mg/kg; IC50 [11]: > 50 µM; IC50 [7]: > 50 µM; ED50 (Rattus norvegicus [12]): 95 mg/kg
Cc1cc2c(nc1C(O)c1cccnc1)CCCCC2 (stereo unspecified) | -5% | 9% | -14% | 18% | –
CC(c1cc2ccccc2s1)N(O)C(N)=O (stereo unspecified) | – | – | – | – | IC50 [6]: 0.3 µM; IC50 [7]: 0.4 µM; IC50 [8]: 16 µM
Cc1ccc(C(O)c2ccc3c(n2)CCCCC3)cc1 (stereo unspecified) | -28% | -25% | -26% | -33% | –
Cc1cc2c(nc1C(O)c1cccs1)CCCCC2 (stereo unspecified) | 37% | 34% | -9.5% | -6% | –
Cc1cnc2c(c1)CCCC2Sc1ccccc1 (stereo unspecified) | – | -39% | -21% | -27% | Change [5]: -50%
Cc1ccc([C@@H](O)[C@@H]2CCCCc3cccnc32)cc1 | -37% | -37% | -33% | -42% | –
C/C(=C1\CCCc2c(C)ccnc21)c1ccc(C)cc1 | – | -22% | -15% | -14% | Change [5]: 7%
Cc1ccc([C@H](O)[C@@H]2CCCc3cc(C)cnc32)cc1 | -49% | -48% | -33% | 49% | –
NC1=NN(c2cccc(C(F)(F)F)c2)CC1 [BW-755C] | – | – | – | – | ED50 (Rattus norvegicus [13]): 72 mg/kg; IC50 [6]: 10 µM; IC50 [7]: 11 µM; ED50 (Rattus norvegicus [12]): 38 mg/kg
COc1cc(/C=C2\CCCc3cc4ccccc4nc32)ccc1OC(C)=O | – | – | -39% | 14% | Change [9]: -100%
Cc1ccc(C(=O)C2CCCc3c(C)ccnc32)cc1 (stereo unspecified) | – | -34% | -12% | 19% | Change [5]: -41%

Further lines, with some results ahead:

Change [1] | Change [2] | Compound | Change (Rattus norvegicus [3]) | Change (Rattus norvegicus [4]) | other results
– | 86% | Cc1ccc(/C=C2\c3ncc(C)cc3CCC2(C)C)cc1 | -48% | 8% | Change [5]: 97%
-34% | -50% | COc1cccc(C(O)c2nc3c(cc2C)CCCCC3)c1 (stereo unspecified) | -28% | -14% | –
-29% | -4% | Cc1cc2c(nc1C(O)c1ccccc1)CCCCC2 (stereo unspecified) | -45% | -45% | –
– | -4% | Cc1ccnc2c1CCC/C2=C\c1ccncc1 | -15% | 3% | Change [5]: 9%
-45% | -43% | Cc1ccc(C(O)c2nc3c(cc2C)CCC3)cc1 (stereo unspecified) | -3.5% | -2% | –
-10% | -12% | COC(c1ccc(C)cc1)c1nc2c(cc1C)CCCCC2 (stereo unspecified) | -9.5% | -26% | –
– | -23% | Cc1ccnc2c1CCC/C2=C/c1ccnc2ccccc12 | -36% | -38% | Change [5]: -5%
-44% | -23% | Cc1ccc(C(O)c2nc3c(cc2C)CCCC3)cc1 (stereo unspecified) | -12.5% | -34% | –
-49% | -52% | Cc1ccc(C(=O)c2nc3c(cc2C)CCCCC3)cc1 | -59% | -26% | –
– | -25% | Cc1ccnc2c1CCC/C2=C/c1ccncc1 | -17% | -49% | Change [5]: -17%
